# Compound activity: PubChem BioAssay, The Scripps Research Institute Molecular Screening Center
# M1 PAM – human CHRM1 positive allosteric modulation | activation, % at 3 µM | CHO-K1 hM1, Fluo-8 calcium fluorescence, ACh EC20; 0% = ACh EC20, 100% = maximal ACh | P11229 | 360,000 compounds, 0.088% hits; in the data active = activation above about 19%, passing the limit was not always enough
# CHRM1 agonist – activates human CHRM1 receptor. CHO-K1 hM1, Fluo-8 calcium fluorescence, agonist mode; 0% DMSO, 100% acetylcholine EC100. activation, % at 3 µM. 360,000 compounds, 0.33% hits. AID 588814;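 active = activation above the run's mean compound activation plus 3 SD, cut at about 16% in these data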;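 also: peak over basal fluorescence ratio within a 140 s kinetic read after compound addition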
# CHRM1 antagonist – human CHRM1 antagonism; P11229; CHO-K1 hM1, Fluo-8 calcium fluorescence, ACh EC80 antagonist; inhibition, % at 3 µM; 360,000 compounds, 1.3% hits;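 active = percent inhibition above its own plate's cutoff, namely the mean of that plate's compound wells plus 3 SD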;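 also: peak over basal fluorescence ratio during 140 s after agonist addition; 0% = ACh EC80 plus DMSO and 100% = DMSO alone without agonist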
# TAAR1 antag – antagonists of human TAAR1. Q96RJ0. CHO RD-HGA16 TAAR1, Fluo-8 calcium fluorescence, antagonist. inhibition, % at 3 µM. 360,000 compounds, 1.5% hits;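 active = inhibition above a per-plate cutoff, the mean inhibition of test compounds on that plate plus 3 SD, cut at about 49% in these data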;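 also: 0% = DMSO plus EC80 beta-PEA response and 100% = DMSO alone without agonist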
#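 System: RD-HGA16 CHO cells with stable hTAAR1 and Gα16 | Probe or stimulus: EC80 β-phenethylamine stimulus | Dosing: 3 µM, single point | Times: Dye loading 75 min at 37 °C, then 30 min room temperature | Measured by: Fluo-8 calcium-sensitive fluorescence | Read-out basis: % inhibition of agonist calcium response | Replicates: n of 1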
# HTR2A ag – mouse HTR2A agonism via beta-arrestin recruitment | P35363 | CHO-K1 mHTR2A beta-arrestin complementation, luminescence; percent of 30 µM serotonin response | activation, % at 7.6 µM | 360,000 compounds, 0.66% hits | AID 624169;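 active = activation above a run cutoff, the mean activation of all tested compounds plus 3 SD, cut at about 14% in these data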;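 also: 0% = plate median of compound wells and 100% = 30 µM serotonin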
# TAAR1 ag – agonists of human TAAR1 | CHO RD-HGA16 TAAR1, Fluo-8 calcium fluorescence; vehicle wells 0%, saturating PEA agonist 100% | Q96RJ0 | activation, % at 3 µM | 360,000 compounds, 0.99% hits;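 active = activation above the mean activation of all test compounds in the run plus 3 SD, cut at about 38% in these data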
#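 Test system: RD-HGA16 (CHO) cells co-expressing Gα16 and hTAAR1; dosing: one-point dosing at 3 µM (nominal); timing: 17-24 h seeding, 75 min 37 °C dye, 30 min RT; signal: kinetic Fluo-8 calcium fluorescence; read-out basis: % activation relative to PEA EC100 response; controls: DMSO and PEA EC100; replicates: n 1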
# MOR ag counter – OPRM1 agonism in mouse HTR2A counterscreen | shares compounds with HTR2A ag | U2OS OPRM1 beta-arrestin PathHunter, luminescence; DMSO 0%, DAMGO 9.3 µM 100% | activation, % at 9.3 µM | 2,300 compounds, 5.3% hits;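 active = mean activation above the mean of DMSO-only wells plus 3 SD, cut at about 0.5% in these data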
# Target sequence (P35372 whole entry, looked up): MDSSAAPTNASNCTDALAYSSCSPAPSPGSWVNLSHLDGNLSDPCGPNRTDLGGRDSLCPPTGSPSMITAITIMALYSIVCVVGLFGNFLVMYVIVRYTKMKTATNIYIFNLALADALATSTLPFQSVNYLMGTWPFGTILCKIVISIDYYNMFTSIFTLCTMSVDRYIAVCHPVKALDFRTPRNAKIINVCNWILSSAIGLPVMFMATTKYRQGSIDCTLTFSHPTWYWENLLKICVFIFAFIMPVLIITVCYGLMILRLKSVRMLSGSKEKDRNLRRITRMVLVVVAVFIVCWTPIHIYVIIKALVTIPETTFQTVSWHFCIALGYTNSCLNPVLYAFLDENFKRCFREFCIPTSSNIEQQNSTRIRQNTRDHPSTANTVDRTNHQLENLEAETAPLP
# HTR2A ag conf – confirmation of mouse HTR2A serotonin receptor agonists | shares compounds with HTR2A ag | CHO-K1 PathHunter beta-arrestin recruitment, luminescence; DMSO 0%, 30 µM serotonin 100% | activation, % at 7.6 µM | 2,300 compounds, 19% hits;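 active = mean activation across triplicates above the hit threshold derived in the original primary screen, cut at about 15% in these data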
# An asterisk follows results filed as active; · = not tested or not shown. Compounds with a hit are over-represented: about 3.9% of the library has one in this group of screens.
SMILES,M1 PAM,CHRM1 agonist,CHRM1 antagonist,TAAR1 antag,HTR2A ag,TAAR1 ag,MOR ag counter,HTR2A ag conf
CCc1cc(=O)oc2cc(OC(C)C(=O)NCC(O)c3ccccc3)c(Cl)cc12 (stereo unspecified),3.9,-2.0,-4.7,-21.3,-4.3,0.9,·,·
Cc1cccc(CCNC(=O)C2CCCN(S(=O)(=O)c3cnc[nH]3)C2)c1 (stereo unspecified),-1.4,-1.2,1.2,-17.1,14.6*,2.0,-0.7,-5.4
c1ccc(CN2CCN(c3ncccn3)CC2)cc1,-0.7,-5.9,13.2,-14.5,34.7*,0.5,-0.4,97.9*
COc1ccc(-n2c(SCC(=O)NCC3CCCO3)nc3c(c2=O)SCC3)cc1 (stereo unspecified),6.6,-3.4,3.2,-20.7,15.4*,0.3,-0.8,-4.7
CCc1ccc(NC(=O)CSc2nc3ccccc3c(=O)n2CCCN2CCC(C)CC2)cc1,-2.8,-7.2,17.4,-20.7,47.8*,7.9,-0.2,20.1*
Cc1ccc(NC(=O)C(OC(=O)c2ccc(O)cc2)c2ccccc2)cc1Cl (stereo unspecified),10.6,-5.6,-5.3,-1.1,3.7,0.6,·,·
Cc1cc(Br)ccc1NC(=O)c1sc2ncnc(N3CCN(c4ccccn4)CC3)c2c1C,4.7,-1.6,-12.4,-3.2,5.5,0.0,·,·
CCc1cccc(CC)c1NC(=O)COC(=O)C1(c2ccc(Cl)cc2)CCCC1,-3.1,-6.9,4.5,1.9,1.4,-1.5,·,·
CCN(Cc1ccncc1)C(=O)CSc1ccc2ccccc2c1,-3.2,-2.7,7.8,-5.7,-2.9,0.2,·,·
CSc1ccccc1NC(=O)CN1CCN(c2ccccn2)CC1,6.9,-4.6,-7.6,5.1,5.3,5.2,·,·
COc1ccc(-c2nc(=S)c3ccc4ccccc4c3[nH]2)cc1,4.7,-3.8,-3.9,-8.6,3.0,3.4,·,·
c1ccc(COc2ccc(CN3CCN(c4ccccn4)CC3)cc2)cc1,-21.8,-5.8,32.5*,2.1,26.8*,13.3,-0.6,98.5*
Cc1ccc(NC(=O)CSc2nc3ccccc3c(=O)n2CCCN2CCCCC2)cc1C,8.0,-4.4,-5.0,-18.0,15.6*,11.5,-0.4,11.6
Cc1c(C(=O)N2CCN(S(=O)(=O)c3ccccc3)CC2)oc2ccc(Br)cc12,-3.1,-2.0,-2.4,-4.7,2.5,-0.3,·,·
COc1cccc(-n2c(SCC(=O)N3CCCCC3)nc3c([nH]c4ccccc43)c2=O)c1,9.2,1.2,-20.2,5.0,20.8*,1.1,-0.6,-3.6
Cc1nn2c(-c3ccncc3)ccnc2c1Br,-0.6,-2.8,11.1,-9.9,-3.8,1.2,·,·
O=C(NCCN1CCN(c2ccccc2F)CC1)C1CCCN(S(=O)(=O)c2cnc[nH]2)C1 (stereo unspecified),1.4,-6.1,-10.4,-13.5,19.0*,-0.1,-0.6,60.3*
COc1cccc(C(=O)NCC(=O)OCC(=O)Nc2cc(OC)c([N+](=O)[O-])cc2C)c1,4.2,-4.9,5.1,2.1,17.0*,0.3,-0.7,-4.3
O=C(NCCN1CCC(Cc2ccccc2)CC1)C1CCCN(S(=O)(=O)c2cnc[nH]2)C1 (stereo unspecified),-8.8,-10.8,11.5,-4.9,-7.2,5.0,·,·
CC(C)C[C@H](NC(=O)[C@@H]1Cc2ccccc2CN1)C(=O)Nc1ccc(C(C)C)cc1,5.6,-4.3,-9.6,5.7,-1.9,5.9,·,·
C=CCNC(=O)/C(C#N)=C/c1c(N2CCN(c3cccc(Cl)c3)CC2)nc2c(C)cccn2c1=O,6.7,-5.0,-3.1,-2.5,19.9*,-1.3,-0.7,6.0
O=C(Nc1ccccc1)c1nc[nH]c1C(=O)N1CCc2ccccc2C1,-6.3,-8.9,8.8,7.7,-1.8,4.3,·,·
S=c1[nH]nc2ccccn12,12.1,0.8,-16.2,0.9,20.9*,0.4,-0.6,-3.7
Cc1cc(NC(=O)CSc2nnc(C(F)(F)F)n2C)no1,0.3,-4.5,2.8,-18.4,2.7,16.1,·,·
